Our source for the INH values is ChEMBL document CHEMBL3425433, “Discovery of bicyclic pyrazoles as class III histone deacetylase SIRT1 and SIRT2 inhibitors” (Bioorg Med Chem Lett, 2015).

The assay addresses T1, NAD-dependent protein deacetylase sirtuin-1 (Homo sapiens) (UniProt Q96EB6).
T1 sequence (whole entry): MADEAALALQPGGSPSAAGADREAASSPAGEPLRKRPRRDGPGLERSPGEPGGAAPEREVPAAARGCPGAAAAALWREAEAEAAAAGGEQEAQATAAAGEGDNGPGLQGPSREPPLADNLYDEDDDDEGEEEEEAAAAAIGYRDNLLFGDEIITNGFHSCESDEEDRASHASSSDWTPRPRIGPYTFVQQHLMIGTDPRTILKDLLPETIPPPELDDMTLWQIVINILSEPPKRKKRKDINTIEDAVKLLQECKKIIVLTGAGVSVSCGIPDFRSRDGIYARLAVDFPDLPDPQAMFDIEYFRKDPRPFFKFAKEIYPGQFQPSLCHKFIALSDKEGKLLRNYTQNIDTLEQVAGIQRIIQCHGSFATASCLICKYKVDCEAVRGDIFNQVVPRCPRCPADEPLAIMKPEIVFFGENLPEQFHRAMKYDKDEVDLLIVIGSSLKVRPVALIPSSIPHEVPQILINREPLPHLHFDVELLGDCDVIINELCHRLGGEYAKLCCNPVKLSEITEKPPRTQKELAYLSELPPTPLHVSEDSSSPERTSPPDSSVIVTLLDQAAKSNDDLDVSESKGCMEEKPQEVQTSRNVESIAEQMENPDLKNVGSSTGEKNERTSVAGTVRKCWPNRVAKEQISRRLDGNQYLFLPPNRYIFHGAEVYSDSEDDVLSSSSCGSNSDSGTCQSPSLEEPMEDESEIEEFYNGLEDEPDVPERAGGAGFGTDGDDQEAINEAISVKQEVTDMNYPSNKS
Nature of the assay: Inhibition of SIRT1-mediated endogenous p53 deacetylase activity in human Namalwa cells assessed as concentration required to […] to twice the basal level after 3 hrs by ELISA. The assay is classed as cell-based. An outline of the steps:
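Namalwa cells, 50,000/well, were exposed 3 h at 37 °C, 5% CO2, to 0.005–50 µM final (0.95% DMSO). Lysates were ELISA-captured on anti-p53 (DO-1), probed overnight with anti-acetyl-Lys382-p53, then HRP conjugate and Amplex Red (15 min; ex 550/em 610 nm). IC2xB is the concentration doubling basal (lowest) fluorescence. Means of three experiments.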
(In an ELISA, binding on a coated surface is turned into a signal by an enzyme label.)

For `NC(=O)C1CCCc2c1[nH]c1ccc(Cl)cc21` (racemic), the INH was determined as 0.6 µM.
